Source: ChEMBL document CHEMBL2331324, “Synthesis and biological evaluation of guanidino analogues of roscovitine” (Eur J Med Chem, 2013)

How the values were obtained:
[1] = molecular target: Serine/threonine-protein kinase PAK 2 (Homo sapiens) (UniProt Q13177); assay: Inhibition of recombinant PAK2 (unknown origin) assessed as residual activity using [gamma-33P]ATP as substrate at 1 uM
Outline: (§1)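 Selectivity panel run under previously published conditions. Screened at 1 μM in duplicate. Reactions started with [γ-33P]ATP (800 cpm/pmol) at 5, 20 or 50 μM, chosen to be at or below each enzyme's ATP Km. Stopped with phosphoric acid, spotted onto P81 filters. Result expressed as residual kinase activity.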

[2] = molecular target: Mitogen-activated protein kinase 12 (Homo sapiens) (UniProt P53778); assay: Inhibition of recombinant p38 MAPKgamma (unknown origin) assessed as residual activity using [gamma-33P]ATP as substrate at 1 uM
Mitogen-activated protein kinase 12 (Homo sapiens), sequence (P53778 whole entry): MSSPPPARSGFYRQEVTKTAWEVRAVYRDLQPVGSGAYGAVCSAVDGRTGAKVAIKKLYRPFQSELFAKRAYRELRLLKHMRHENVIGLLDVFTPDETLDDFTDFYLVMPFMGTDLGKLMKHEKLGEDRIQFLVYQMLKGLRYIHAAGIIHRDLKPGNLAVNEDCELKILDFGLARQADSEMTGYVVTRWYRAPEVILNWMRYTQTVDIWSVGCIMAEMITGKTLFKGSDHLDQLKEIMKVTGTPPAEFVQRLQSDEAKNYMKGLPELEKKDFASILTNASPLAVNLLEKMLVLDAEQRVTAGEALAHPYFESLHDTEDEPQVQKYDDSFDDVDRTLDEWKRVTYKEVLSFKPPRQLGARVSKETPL
Outline: (§2)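 Kinase panel screen with each compound at 1 µM, in duplicate. Reactions were started with [γ-33P]ATP (800 cpm/pmol) at 5, 20 or 50 µM, chosen per enzyme to be at or below its ATP Km. Reactions were stopped with phosphoric acid and spotted onto P81 filters. Results are given as residual kinase activity.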

[3] = molecular target: MAP kinase-interacting serine/threonine-protein kinase 1 (Homo sapiens) (UniProt Q9BUB5); assay: Inhibition of recombinant MNK1 (unknown origin) assessed as residual activity using [gamma-33P]ATP as substrate at 1 uM; outline: as §1
[4] = molecular target: Dual specificity mitogen-activated protein kinase kinase 1 (Homo sapiens) (UniProt Q02750); assay: Inhibition of recombinant MKK1 (unknown origin) assessed as residual activity using [gamma-33P]ATP as substrate at 1 uM; outline: as §1
[5] = molecular target: Mitogen-activated protein kinase kinase kinase 1 (Homo sapiens) (UniProt Q13233); assay: Inhibition of recombinant MEKK1 (unknown origin) assessed as residual activity using [gamma-33P]ATP as substrate at 1 uM; outline: as §1
[6] = molecular target: Maternal embryonic leucine zipper kinase (Homo sapiens) (UniProt Q14680); assay: Inhibition of recombinant MELK (unknown origin) assessed as residual activity using [gamma-33P]ATP as substrate at 1 uM; outline: as §1
[7] = molecular target: Serine/threonine-protein kinase MARK2 (Homo sapiens) (UniProt Q7KZI7); assay: Inhibition of recombinant MARK2 (unknown origin) assessed as residual activity using [gamma-33P]ATP as substrate at 1 uM; outline: as §1
Serine/threonine-protein kinase MARK2 (Homo sapiens), sequence (Q7KZI7 whole entry): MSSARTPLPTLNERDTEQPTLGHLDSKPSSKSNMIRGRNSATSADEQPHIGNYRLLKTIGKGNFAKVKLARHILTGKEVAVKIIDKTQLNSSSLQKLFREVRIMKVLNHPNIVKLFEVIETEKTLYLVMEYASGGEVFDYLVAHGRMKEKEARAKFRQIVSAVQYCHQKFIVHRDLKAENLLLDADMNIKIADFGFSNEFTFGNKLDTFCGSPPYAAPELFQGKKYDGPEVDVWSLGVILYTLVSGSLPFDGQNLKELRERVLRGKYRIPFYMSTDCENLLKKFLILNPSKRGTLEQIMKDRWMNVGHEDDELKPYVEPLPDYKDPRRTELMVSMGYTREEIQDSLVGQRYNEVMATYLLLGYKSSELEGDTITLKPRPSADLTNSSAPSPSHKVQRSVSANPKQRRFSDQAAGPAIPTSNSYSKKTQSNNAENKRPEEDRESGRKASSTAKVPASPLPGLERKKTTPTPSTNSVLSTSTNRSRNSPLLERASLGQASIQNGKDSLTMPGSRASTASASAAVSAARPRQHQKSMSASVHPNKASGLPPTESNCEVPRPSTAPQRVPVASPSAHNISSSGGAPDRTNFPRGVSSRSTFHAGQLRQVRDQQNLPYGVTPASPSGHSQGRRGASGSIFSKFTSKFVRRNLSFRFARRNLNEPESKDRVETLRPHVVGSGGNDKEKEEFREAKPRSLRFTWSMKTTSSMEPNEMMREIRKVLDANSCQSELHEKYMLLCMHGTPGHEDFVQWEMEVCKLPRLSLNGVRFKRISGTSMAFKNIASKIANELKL

[8] = molecular target: Mitogen-activated protein kinase 8 (Homo sapiens) (UniProt P45983); assay: Inhibition of recombinant JNK1 (unknown origin) assessed as residual activity using [gamma-33P]ATP as substrate at 1 uM; outline: as §1
[9] = molecular target: Insulin receptor-related protein (Homo sapiens) (UniProt P14616); assay: Inhibition of recombinant IRR (unknown origin) assessed as residual activity using [gamma-33P]ATP as substrate at 1 uM
Outline: (§3)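 Recombinant kinase panel screened at 1 µM in duplicate. Reactions started with [γ-33P]ATP (800 cpm/pmol) at 5, 20 or 50 µM, chosen to sit at or below each enzyme's ATP Km. Stopped with phosphoric acid and spotted onto P81 filters. Result given as residual kinase activity.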

[10] = molecular target: Interleukin-1 receptor-associated kinase 1 (Homo sapiens) (UniProt P51617); assay: Inhibition of recombinant IRAK1 (unknown origin) assessed as residual activity using [gamma-33P]ATP as substrate at 1 uM; outline: as §3
[11] = molecular target: Mitogen-activated protein kinase kinase kinase kinase 2 (Homo sapiens) (UniProt Q12851); assay: Inhibition of recombinant GCK (unknown origin) assessed as residual activity using [gamma-33P]ATP as substrate at 1 uM; outline: as §3
[12] = molecular target: Mitogen-activated protein kinase 15 (Homo sapiens) (UniProt Q8TD08); assay: Inhibition of recombinant ERK8 (unknown origin) assessed as residual activity using [gamma-33P]ATP as substrate at 1 uM; outline: as §3
[13] = molecular target: Mitogen-activated protein kinase kinase kinase 7 (Homo sapiens) (UniProt O43318); assay: Inhibition of recombinant TAK1 (unknown origin) assessed as residual activity using [gamma-33P]ATP as substrate at 1 uM; outline: as §2
[14] = molecular target: Proto-oncogene tyrosine-protein kinase Src (Homo sapiens) (UniProt P12931); assay: Inhibition of recombinant SRC (unknown origin) assessed as residual activity using [gamma-33P]ATP as substrate at 1 uM; outline: as §2
Proto-oncogene tyrosine-protein kinase Src (Homo sapiens), sequence (P12931 2-536 limits assumed): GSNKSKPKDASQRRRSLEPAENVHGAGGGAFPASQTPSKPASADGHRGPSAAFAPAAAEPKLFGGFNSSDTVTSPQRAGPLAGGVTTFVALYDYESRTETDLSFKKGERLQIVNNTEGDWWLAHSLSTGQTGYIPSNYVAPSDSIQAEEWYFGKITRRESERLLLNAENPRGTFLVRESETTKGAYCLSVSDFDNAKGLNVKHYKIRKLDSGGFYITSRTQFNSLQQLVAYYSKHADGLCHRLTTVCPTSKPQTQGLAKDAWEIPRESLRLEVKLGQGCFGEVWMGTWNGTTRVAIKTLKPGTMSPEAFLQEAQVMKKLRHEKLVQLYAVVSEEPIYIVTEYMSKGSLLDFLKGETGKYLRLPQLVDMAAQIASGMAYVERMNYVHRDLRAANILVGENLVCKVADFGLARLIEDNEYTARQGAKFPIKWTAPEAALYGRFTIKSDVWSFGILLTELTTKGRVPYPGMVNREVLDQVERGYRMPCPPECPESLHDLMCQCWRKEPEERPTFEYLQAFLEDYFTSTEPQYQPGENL

[15] = molecular target: Myosin light chain kinase, smooth muscle (Homo sapiens) (UniProt Q15746); assay: Inhibition of recombinant SMMLCK (unknown origin) assessed as residual activity using [gamma-33P]ATP as substrate at 1 uM; outline: as §2
[16] = molecular target: Serine/threonine-protein kinase PLK1 (Homo sapiens) (UniProt P53350); assay: Inhibition of recombinant PLK1 (unknown origin) assessed as residual activity using [gamma-33P]ATP as substrate at 1 uM; outline: as §1
[17] = molecular target: Protein kinase C gamma type (Homo sapiens) (UniProt P05129); assay: Inhibition of recombinant PKCgamma (unknown origin) assessed as residual activity using [gamma-33P]ATP as substrate at 1 uM; outline: as §1
[18] = molecular target: Protein kinase C zeta type (Homo sapiens) (UniProt Q05513); assay: Inhibition of recombinant PKCzeta (unknown origin) assessed as residual activity using [gamma-33P]ATP as substrate at 1 uM; outline: as §1
[19] = molecular target: Ephrin type-A receptor 2 (Homo sapiens) (UniProt P29317); assay: Inhibition of recombinant EPH-A2 (unknown origin) assessed as residual activity using [gamma-33P]ATP as substrate at 1 uM; outline: as §3
[20] = molecular target: Eukaryotic elongation factor 2 kinase (Homo sapiens) (UniProt O00418); assay: Inhibition of recombinant EF2K (unknown origin) assessed as residual activity using [gamma-33P]ATP as substrate at 1 uM; outline: as §3
Eukaryotic elongation factor 2 kinase (Homo sapiens), sequence (O00418 whole entry): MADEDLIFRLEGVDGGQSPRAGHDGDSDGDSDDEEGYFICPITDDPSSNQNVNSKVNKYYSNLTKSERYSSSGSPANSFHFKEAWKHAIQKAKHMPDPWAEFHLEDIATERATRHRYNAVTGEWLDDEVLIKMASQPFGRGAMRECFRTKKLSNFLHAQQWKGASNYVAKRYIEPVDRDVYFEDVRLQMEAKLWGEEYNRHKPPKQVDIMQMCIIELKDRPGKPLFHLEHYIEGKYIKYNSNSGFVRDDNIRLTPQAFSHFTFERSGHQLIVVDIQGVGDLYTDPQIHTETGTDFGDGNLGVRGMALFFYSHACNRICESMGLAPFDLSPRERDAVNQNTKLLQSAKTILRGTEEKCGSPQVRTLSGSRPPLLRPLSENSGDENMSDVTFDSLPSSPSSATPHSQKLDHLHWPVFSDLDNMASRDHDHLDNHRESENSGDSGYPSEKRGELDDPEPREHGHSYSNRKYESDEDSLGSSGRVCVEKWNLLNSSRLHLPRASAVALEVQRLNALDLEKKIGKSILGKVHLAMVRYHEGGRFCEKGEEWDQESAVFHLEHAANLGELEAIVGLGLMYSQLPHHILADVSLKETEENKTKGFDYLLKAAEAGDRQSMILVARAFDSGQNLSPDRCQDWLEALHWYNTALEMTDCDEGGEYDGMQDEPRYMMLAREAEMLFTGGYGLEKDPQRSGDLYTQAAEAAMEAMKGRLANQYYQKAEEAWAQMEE

[21] = molecular target: Dual specificity tyrosine-phosphorylation-regulated kinase 3 (Homo sapiens) (UniProt O43781); assay: Inhibition of recombinant DYRK3 (unknown origin) assessed as residual activity using [gamma-33P]ATP as substrate at 1 uM; outline: as §3
Dual specificity tyrosine-phosphorylation-regulated kinase 3 (Homo sapiens), sequence (O43781 whole entry): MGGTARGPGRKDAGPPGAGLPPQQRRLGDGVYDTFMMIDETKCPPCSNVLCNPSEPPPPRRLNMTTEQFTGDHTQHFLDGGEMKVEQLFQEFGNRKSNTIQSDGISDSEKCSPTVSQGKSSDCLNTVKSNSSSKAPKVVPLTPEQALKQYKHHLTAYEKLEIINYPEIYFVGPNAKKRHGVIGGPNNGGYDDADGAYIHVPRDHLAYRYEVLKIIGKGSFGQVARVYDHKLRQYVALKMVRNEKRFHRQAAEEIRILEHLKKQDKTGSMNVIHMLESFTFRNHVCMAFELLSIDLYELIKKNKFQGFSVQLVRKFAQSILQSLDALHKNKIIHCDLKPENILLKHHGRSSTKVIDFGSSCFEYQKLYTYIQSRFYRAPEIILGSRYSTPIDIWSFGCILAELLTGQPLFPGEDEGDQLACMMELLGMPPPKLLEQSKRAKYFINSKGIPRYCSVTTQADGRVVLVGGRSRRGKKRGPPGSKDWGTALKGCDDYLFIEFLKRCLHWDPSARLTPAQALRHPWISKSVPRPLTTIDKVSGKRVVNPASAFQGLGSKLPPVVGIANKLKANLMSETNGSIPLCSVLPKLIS

[22] = molecular target: Cyclin-dependent kinase 2/cyclin A (Homo sapiens) (UniProt P24941+P20248+P78396); assay: Inhibition of recombinant CDK2/cyclin A (unknown origin) assessed as residual activity using [gamma-33P]ATP as substrate at 1 uM; assay type: protein-complex assay
Outline: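 CDK2/cyclin A included in the radiometric panel at 1 µM in duplicate. Reactions started with [γ-33P]ATP (800 cpm/pmol) at 5, 20 or 50 µM, at or below the enzyme's ATP Km. Stopped with phosphoric acid, spotted onto P81 filters; result given as residual kinase activity.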

[23] = molecular target: Tyrosine-protein kinase BTK (Homo sapiens) (UniProt Q06187); assay: Inhibition of recombinant BTK (unknown origin) assessed as residual activity using [gamma-33P]ATP as substrate at 1 uM; outline: as §3
Tyrosine-protein kinase BTK (Homo sapiens), sequence (Q06187 whole entry): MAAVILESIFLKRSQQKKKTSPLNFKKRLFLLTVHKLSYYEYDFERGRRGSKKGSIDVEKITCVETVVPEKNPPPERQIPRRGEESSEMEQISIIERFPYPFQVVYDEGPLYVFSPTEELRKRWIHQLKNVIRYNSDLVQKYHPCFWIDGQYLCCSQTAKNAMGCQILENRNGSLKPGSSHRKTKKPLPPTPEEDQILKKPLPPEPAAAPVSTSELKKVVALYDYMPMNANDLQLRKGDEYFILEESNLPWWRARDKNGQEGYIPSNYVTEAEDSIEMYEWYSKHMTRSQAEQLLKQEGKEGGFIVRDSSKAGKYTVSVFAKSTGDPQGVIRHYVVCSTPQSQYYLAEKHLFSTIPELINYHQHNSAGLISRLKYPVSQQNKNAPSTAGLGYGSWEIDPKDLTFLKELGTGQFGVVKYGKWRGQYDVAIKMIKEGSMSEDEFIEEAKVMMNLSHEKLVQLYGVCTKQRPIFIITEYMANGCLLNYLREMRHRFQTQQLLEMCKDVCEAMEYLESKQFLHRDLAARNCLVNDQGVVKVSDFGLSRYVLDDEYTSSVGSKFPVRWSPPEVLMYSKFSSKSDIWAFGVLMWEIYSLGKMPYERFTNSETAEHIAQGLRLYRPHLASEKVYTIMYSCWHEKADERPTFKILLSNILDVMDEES

[24] = molecular target: Mitogen-activated protein kinase kinase kinase 5 (Homo sapiens) (UniProt Q99683); assay: Inhibition of recombinant ASK1 (unknown origin) assessed as residual activity using [gamma-33P]ATP as substrate at 1 uM; outline: as §3
Mitogen-activated protein kinase kinase kinase 5 (Homo sapiens), sequence (Q99683 whole entry): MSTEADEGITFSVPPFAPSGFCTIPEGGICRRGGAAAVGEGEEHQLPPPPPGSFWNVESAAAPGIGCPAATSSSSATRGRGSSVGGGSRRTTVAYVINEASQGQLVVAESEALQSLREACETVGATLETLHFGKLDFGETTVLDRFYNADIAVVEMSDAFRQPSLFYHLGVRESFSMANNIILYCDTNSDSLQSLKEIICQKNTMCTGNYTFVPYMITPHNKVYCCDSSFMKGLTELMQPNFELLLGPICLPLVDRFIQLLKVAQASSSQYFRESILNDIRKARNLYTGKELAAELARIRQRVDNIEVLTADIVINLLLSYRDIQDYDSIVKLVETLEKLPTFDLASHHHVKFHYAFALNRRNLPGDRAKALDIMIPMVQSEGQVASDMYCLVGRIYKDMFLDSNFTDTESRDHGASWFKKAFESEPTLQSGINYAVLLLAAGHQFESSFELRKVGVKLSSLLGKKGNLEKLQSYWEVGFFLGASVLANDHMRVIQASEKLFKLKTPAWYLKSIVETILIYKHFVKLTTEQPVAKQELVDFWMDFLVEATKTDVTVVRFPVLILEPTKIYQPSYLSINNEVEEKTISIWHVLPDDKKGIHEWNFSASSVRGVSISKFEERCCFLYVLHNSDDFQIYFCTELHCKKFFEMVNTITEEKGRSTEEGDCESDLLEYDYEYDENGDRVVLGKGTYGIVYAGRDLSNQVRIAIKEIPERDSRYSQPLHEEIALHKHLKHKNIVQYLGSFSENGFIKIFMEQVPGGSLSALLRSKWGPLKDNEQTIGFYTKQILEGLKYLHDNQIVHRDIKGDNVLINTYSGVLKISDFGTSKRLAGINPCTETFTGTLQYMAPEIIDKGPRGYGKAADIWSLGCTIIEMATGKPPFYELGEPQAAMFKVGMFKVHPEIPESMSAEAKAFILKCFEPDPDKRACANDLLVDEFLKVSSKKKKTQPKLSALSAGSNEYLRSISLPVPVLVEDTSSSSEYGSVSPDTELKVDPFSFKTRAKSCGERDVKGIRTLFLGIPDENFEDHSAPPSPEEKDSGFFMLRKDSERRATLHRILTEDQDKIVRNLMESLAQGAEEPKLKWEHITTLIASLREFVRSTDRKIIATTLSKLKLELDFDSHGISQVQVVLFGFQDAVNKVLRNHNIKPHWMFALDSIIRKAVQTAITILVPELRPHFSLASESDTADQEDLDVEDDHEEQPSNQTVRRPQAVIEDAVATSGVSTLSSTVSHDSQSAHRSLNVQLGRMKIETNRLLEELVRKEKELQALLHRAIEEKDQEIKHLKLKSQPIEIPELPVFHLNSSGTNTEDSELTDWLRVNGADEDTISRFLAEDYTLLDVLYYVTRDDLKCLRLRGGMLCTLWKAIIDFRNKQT

[25] = molecular target: 5'-AMP-activated protein kinase catalytic subunit alpha-2 (Homo sapiens) (UniProt P54646); assay: Inhibition of recombinant AMPK (unknown origin) assessed as residual activity using [gamma-33P]ATP as substrate at 1 uM; outline: as §3
[26] = molecular target: 3-phosphoinositide-dependent protein kinase 1 (Homo sapiens) (UniProt O15530); assay: Inhibition of recombinant PDK1 (unknown origin) assessed as residual activity using [gamma-33P]ATP as substrate at 1 uM

Structure (SMILES) | Activity [1] | Activity [2] | Activity [3] | Activity [4] | Activity [5] | Activity [6] | Activity [7] | Activity [8] | Activity [9] | Activity [10] | Activity [11] | Activity [12] | Activity [13] | Activity [14] | Activity [15] | Activity [16] | Activity [17] | Activity [18] | Activity [19] | Activity [20] | also measured
CC[C@@H](CO)Nc1nc(NC(=N)N)c2ncn(C(C)C)c2n1 | 38% | 71% | 178% | 28% | 96% | 19% | 62% | 78% | 16% | 17% | 10% | 18% | 13% | 6% | 32% | 108% | 61% | 61% | 17% | 94% | Activity [21]: 11%; Activity [22]: 7%; Activity [23]: 48%; Activity [24]: 81%; Activity [25]: 22%; Activity [26]: 62%
CC[C@H](CO)Nc1nc(NC(=N)N)c2ncn(C(C)C)c2n1 | 45% | 77% | 173% | 41% | 91% | 27% | 45% | 88% | 19% | 26% | 15% | 16% | 7% | 22% | 49% | 108% | 73% | 68% | 22% | 94% | Activity [21]: 18%; Activity [22]: 5%; Activity [23]: 53%; Activity [24]: 100%; Activity [25]: 29%; Activity [26]: 68%
